Data on 7 molecules can be found in ChEMBL document CHEMBL4819099, “A biphenyl inhibitor of eIF4E targeting an internal binding site enables the design of cell-permeable PROTAC-degraders” (Eur J Med Chem, 2021).

SMILES strings stand for the structures. The source made the active and inactive calls. The calls are words filed in the database; no cut-off is given here.

The target of test [1] is Protein cereblon (Homo sapiens, UniProt Q96SW2). Briefly: Binding affinity to Cereblon in human Flp293T cells transfected with BRD4(BD2)-GFP fusion protein and mCherry reporter assessed as inhibition of dBET6-induced BRD4(BD2) degradation after 5 hrs fluorescence based analysis. Format: cell-based. An outline of the steps:
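Flp293T cells stably expressing BRD4_BD2-GFP plus mCherry reporter, seeded a day earlier in FluoroBrite DMEM/10% FBS; compounds in dose response co-dosed with 100 nM dBET6 (0.5% DMSO), 5 h. […] Lenalidomide positive control.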

Test [2] addresses T1, Protein cereblon/Eukaryotic translation initiation factor 4E (Homo sapiens) (UniProt P06730+Q96SW2). Briefly: Protac activity at CRBN/eIF4E in human HEK293T cells assessed as induction of intracellular eIF4E degradation at 1 uM measured after 0.5 to 24 hrs by Western blot analysis. Format: cell-based. The conditions noted are these: time 0.5-24 hrs. An outline of the steps:
(§1)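 HEK293T cells exposed either to 0.1-10 μM PROTAC for 24 h or to 1 μM PROTAC for 0.5 to 24 h, DMSO-treated cells alongside; eIF4E level assessed by immunoblotting.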
On the technique in general: In western blotting, separated proteins are transferred to a membrane and probed.

For test [3], the target named is T1, Protein cereblon/Eukaryotic translation initiation factor 4E (Homo sapiens). Briefly: Protac activity at CRBN/eIF4E in human HEK293T cells assessed as induction of eIF4E ubiquitination at 1 uM in presence of 26S proteasome inhibitor, Bortezomib by Western blot analysis. Format: cell-based. An outline of the steps: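 HEK293T cells incubated with 1 μM PROTAC plus 100 nM bortezomib; eIF4E ubiquitination compared with bortezomib-alone and DMSO-treated cells.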

For test [4], the system named is HeLa. Briefly: Cytotoxicity activity against human HeLa cells assessed as cell killing at 10 uM measured after 24 hrs by CellTiter Glo luminescence assay. Type of test: functional. An outline of the steps:
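HeLa cells in 4.5 g/L glucose DMEM, 10% FBS, 1% pen/strep, 5x10³ cells/well; medium replaced 24 h post-seeding with drug-containing medium at equal DMSO. CellTiter-Glo luminescence read, normalized to DMSO control; at least two experiments, triplicates.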

Test [5] deals with T1, Protein cereblon/Eukaryotic translation initiation factor 4E (Homo sapiens). Briefly: Protac activity at CRBN/eIF4E in human HEK293T cells assessed as induction of intracellular eIF4E degradation at 0.1 to 10 uM measured after 24 hrs by Western blot analysis. Format: cell-based. To be noted: dose 0.1-10 µM. In a few lines: as §1
Test [6] has as its system MCF7. Briefly: Cytotoxicity against human MCF7 cells assessed as reduction in cell viability after 48 hrs by Cell specific bioluminescence imaging (CS-BLI) assay. To be noted: MCF7, 48 h.
Test [7] concerns MM1.S. Briefly: Cytotoxicity against human MM1.S cells assessed as reduction in cell viability after 72 hrs by Cell specific bioluminescence imaging (CS-BLI) assay.
Test [8] deals with MM1.S. The test can be described thus: Cytotoxicity against human MM1.S cells assessed as reduction in cell viability after 24 hrs by Cell specific bioluminescence imaging (CS-BLI) assay.
The test system of test [9] is MCF7. Briefly: Cytotoxicity against human MCF7 cells assessed as reduction in cell viability after 24 hrs by Cell specific bioluminescence imaging (CS-BLI) assay. The conditions noted are these: MCF7, 24 h.
Test [10] has as its system MM1.S. The test can be described thus: Cytotoxicity against human MM1.S cells assessed as reduction in cell viability after 48 hrs by Cell specific bioluminescence imaging (CS-BLI) assay.
The test system of test [11] is MCF7. Briefly: Cytotoxicity against human MCF7 cells assessed as reduction in cell viability after 72 hrs by Cell specific bioluminescence imaging (CS-BLI) assay. To be noted: MCF7, 72 h.
Test [12] concerns the target T1, Protein cereblon/Eukaryotic translation initiation factor 4E (Homo sapiens). The test can be described thus: Protac activity at CRBN/eIF4E in human Kelly cells assessed as induction of eIF4E degradation by measuring downregulation of eIF4E protein expression at 1 uM measured after 5 hrs by proteomics analysis based LC-MS analysis. Type of test: cell-based. An outline of the steps:
(§2)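 Kelly cells given 1 μM compound or DMSO (biological triplicate) for 5 h; urea/EPPS pH 8.5 lysis, 100 μg protein reduced, alkylated, digested, TMT-labelled, high-pH reverse-phase fractionated into 96 fractions; LC-MS over a 190 min 9-32% acetonitrile gradient with MS3-based TMT quantification with real-time search; change relative to DMSO.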

For test [13], the target named is Protein cereblon/Zinc finger protein 827 (Homo sapiens) (UniProt Q96SW2+Q17R98). The test can be described thus: Protac activity at CRBN/ZNF827 in human Kelly cells assessed as induction of ZNF827 degradation by measuring downregulation of ZNF827 protein expression at 1 uM measured after 5 hrs by proteomics analysis based LC-MS analysis. Type of test: cell-based. An outline of the steps: as §2

Test [14] has as its target Protein cereblon/Zinc finger protein 692 (Homo sapiens) (UniProt Q96SW2+Q9BU19). Briefly: Protac activity at CRBN/ZNF692 in human Kelly cells assessed as induction of ZNF692 degradation by measuring downregulation of ZNF692 protein expression at 1 uM measured after 5 hrs by proteomics analysis based LC-MS analysis. Format: cell-based. An outline of the steps: as §2

Test [15] concerns the target Protein cereblon/Sal-like protein 4 (Homo sapiens) (UniProt Q96SW2+Q9UJQ4). The test can be described thus: Protac activity at CRBN/SALL4 in human Kelly cells assessed as induction of SALL4 degradation by measuring downregulation of SALL4 protein expression at 1 uM measured after 5 hrs by proteomics analysis based LC-MS analysis. Format: cell-based. An outline of the steps:
as §2

Protein cereblon, sequence (Q96SW2 whole entry, the tested form may be a part): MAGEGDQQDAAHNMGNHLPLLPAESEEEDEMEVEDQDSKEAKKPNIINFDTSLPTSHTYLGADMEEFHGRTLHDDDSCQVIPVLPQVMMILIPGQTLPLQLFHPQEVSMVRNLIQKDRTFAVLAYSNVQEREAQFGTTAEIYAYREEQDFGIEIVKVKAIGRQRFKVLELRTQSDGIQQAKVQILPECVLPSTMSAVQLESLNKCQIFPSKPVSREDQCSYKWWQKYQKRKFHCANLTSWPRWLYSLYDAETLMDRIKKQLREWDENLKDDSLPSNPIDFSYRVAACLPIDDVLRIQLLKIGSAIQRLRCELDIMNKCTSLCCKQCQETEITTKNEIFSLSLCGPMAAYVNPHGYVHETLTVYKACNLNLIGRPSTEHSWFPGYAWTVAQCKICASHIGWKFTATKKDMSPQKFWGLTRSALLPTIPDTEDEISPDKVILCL
T1 sequence (P06730 whole entry, looked up): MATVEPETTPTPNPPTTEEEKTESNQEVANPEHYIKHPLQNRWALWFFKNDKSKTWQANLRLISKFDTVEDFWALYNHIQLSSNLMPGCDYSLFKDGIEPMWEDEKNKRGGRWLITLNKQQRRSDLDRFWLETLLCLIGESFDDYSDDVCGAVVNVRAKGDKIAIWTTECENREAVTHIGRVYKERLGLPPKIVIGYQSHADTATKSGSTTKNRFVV
T1 sequence (Q96SW2 whole entry, looked up): as the sequence (Q96SW2 whole entry, the tested form may be a part) above
Protein cereblon/Zinc finger protein 692 (Homo sapiens), sequence (Q96SW2 whole entry, looked up): as the sequence (Q96SW2 whole entry, the tested form may be a part) above
Protein cereblon/Zinc finger protein 692 (Homo sapiens), sequence (Q9BU19 whole entry, looked up): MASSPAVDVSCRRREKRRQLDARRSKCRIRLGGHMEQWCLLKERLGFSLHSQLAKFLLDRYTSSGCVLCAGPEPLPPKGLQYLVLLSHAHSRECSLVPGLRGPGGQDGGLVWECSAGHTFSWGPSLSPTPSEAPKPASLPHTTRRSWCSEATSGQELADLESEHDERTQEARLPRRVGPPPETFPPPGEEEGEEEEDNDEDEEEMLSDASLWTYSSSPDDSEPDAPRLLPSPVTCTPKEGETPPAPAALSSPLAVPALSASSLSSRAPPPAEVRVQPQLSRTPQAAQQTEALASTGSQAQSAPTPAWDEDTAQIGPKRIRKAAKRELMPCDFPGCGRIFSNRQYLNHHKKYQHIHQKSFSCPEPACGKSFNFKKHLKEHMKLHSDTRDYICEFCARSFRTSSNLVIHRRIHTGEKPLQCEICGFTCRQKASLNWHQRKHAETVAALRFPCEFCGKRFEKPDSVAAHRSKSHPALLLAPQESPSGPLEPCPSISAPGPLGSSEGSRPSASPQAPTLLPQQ
Protein cereblon/Sal-like protein 4 (Homo sapiens), sequence (Q96SW2 whole entry, looked up): as the sequence (Q96SW2 whole entry, the tested form may be a part) above
Protein cereblon/Sal-like protein 4 (Homo sapiens), sequence (Q9UJQ4 whole entry, looked up): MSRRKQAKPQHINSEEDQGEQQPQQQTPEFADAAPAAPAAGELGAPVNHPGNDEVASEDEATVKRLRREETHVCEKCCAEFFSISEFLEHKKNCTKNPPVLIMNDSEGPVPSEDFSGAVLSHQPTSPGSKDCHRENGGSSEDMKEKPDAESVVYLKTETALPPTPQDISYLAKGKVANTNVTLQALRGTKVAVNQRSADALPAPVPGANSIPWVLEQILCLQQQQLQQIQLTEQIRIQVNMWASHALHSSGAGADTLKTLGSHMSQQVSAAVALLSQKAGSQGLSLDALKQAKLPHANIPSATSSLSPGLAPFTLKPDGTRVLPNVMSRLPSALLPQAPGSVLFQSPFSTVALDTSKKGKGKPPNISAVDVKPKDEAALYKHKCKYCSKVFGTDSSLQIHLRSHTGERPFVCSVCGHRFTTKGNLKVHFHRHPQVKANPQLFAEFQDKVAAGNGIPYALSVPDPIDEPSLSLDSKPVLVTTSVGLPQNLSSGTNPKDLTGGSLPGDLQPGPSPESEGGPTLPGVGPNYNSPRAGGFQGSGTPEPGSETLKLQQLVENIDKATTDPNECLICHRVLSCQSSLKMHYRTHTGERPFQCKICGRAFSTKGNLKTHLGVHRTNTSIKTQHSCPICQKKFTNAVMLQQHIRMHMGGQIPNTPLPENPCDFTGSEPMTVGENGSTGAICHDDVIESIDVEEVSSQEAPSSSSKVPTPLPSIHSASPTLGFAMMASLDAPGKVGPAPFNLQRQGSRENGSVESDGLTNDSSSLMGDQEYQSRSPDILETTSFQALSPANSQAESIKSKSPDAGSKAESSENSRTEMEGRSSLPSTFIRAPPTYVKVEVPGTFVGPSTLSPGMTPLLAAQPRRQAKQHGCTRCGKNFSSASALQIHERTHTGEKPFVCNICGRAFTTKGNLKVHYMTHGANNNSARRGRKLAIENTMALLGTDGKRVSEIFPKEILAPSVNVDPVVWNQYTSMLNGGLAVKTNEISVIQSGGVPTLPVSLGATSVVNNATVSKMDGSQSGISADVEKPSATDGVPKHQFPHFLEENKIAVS
Protein cereblon/Zinc finger protein 827 (Homo sapiens), sequence (Q17R98 whole entry, looked up): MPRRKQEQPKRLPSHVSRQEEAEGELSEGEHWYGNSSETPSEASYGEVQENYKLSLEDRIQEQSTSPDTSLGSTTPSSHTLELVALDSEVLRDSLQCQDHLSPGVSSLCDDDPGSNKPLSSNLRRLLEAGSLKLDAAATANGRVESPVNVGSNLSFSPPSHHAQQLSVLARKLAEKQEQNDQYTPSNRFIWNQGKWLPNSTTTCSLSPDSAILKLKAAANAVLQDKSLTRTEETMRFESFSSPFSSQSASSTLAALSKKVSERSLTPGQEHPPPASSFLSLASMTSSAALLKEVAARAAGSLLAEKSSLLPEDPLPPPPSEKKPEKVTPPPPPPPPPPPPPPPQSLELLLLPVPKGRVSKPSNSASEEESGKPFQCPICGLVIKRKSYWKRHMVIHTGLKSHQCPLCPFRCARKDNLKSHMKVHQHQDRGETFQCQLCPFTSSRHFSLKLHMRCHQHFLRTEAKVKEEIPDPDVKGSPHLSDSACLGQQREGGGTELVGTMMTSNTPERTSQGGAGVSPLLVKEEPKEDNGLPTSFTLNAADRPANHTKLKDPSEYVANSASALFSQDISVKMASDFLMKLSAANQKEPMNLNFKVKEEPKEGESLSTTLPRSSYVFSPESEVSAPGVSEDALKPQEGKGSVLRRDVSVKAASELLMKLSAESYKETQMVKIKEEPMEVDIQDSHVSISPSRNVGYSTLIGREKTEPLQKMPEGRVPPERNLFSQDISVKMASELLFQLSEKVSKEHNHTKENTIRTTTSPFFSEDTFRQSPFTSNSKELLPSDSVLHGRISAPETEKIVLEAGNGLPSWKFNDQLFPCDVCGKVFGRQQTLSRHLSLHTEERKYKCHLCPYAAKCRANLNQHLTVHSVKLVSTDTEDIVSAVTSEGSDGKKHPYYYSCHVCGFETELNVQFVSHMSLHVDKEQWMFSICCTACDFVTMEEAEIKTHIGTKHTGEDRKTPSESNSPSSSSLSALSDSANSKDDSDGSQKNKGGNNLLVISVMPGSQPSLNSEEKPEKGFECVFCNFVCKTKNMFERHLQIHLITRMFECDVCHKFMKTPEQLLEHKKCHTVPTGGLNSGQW
Protein cereblon/Zinc finger protein 827 (Homo sapiens), sequence (Q96SW2 whole entry, looked up): as the sequence (Q96SW2 whole entry, the tested form may be a part) above

Take `O=C(COc1cccc2c1C(=O)N(C1CCC(=O)NC1=O)C2=O)NCCCCNC(=O)Cc1sc(N/N=C(\Cc2ccccc2[N+](=O)[O-])C(=O)O)nc1-c1ccc(Cl)c(Cl)c1` (configuration not stated): the result in test [1] (Flp-In-293) was inactive.
As for `O=C1CCC(N2C(=O)c3cccc(NCCCCNC(=O)/C(=N\Nc4nc(-c5ccc(-c6ccccc6)cc5)cs4)c4ccccc4[N+](=O)[O-])c3C2=O)C(=O)N1` (configuration not stated), the IC50 in test [1] was 13 µM.
`C/C(=N\Nc1nc(-c2ccc(-c3ccccc3)cc2)cs1)C(=O)NCCNc1cccc2c1C(=O)N(C1CCC(=O)NC1=O)C2=O` (configuration not stated): the result in test [2], in [3] and in test [5] was inactive. Moreover, the Activity in test [4] was 50%.
For the molecule `O=C(O)C(Cc1ccccc1[N+](=O)[O-])=NNc1nc(-c2ccc(Cl)c(Cl)c2)cs1`, the IC50 in [6] was found to be 43.1 µM; in test [7], 15.6 µM; in [8] it was 22.6 µM; in [9] it was 71.2 µM; in test [10], 18.7 µM; in test [11], 35.1 µM.
On to `C/C(=N\Nc1nc(-c2ccc(-c3ccccc3)cc2)cs1)C(=O)NCCCCNc1cccc2c1C(=O)N(C1CCC(=O)NC1=O)C2=O` (configuration not stated), for which the outcome in test [12] was inactive. Also, the IC50 in [1] worked out at 1.6 µM. Further, the result in test [13], in [14] and in test [15] was Active.
As for `C/C(=N\Nc1nc(-c2ccc(Cl)c(Cl)c2)c(CC(=O)NCCNc2cccc3c2C(=O)N(C2CCC(=O)NC2=O)C3=O)s1)C(=O)OCOC(=O)C(C)(C)C` (configuration not stated), the outcome in test [2], in test [3] and in test [5] was inactive. In test [1], the IC50 was found to be 20.7 µM.
With `C/C(=N\Nc1nc(-c2ccc(-c3ccccc3)cc2)cs1)C(=O)NCCCNc1cccc2c1C(=O)N(C1CCC(=O)NC1=O)C2=O` (configuration not stated), the Activity in test [4] is 50%.

As usually defined, the IC50 is the concentration that inhibits the measured activity by half.
